Measurements published in publication PMC6660416 (Cell, 2019).

Experiments:
5-HT2A-Gαq = 5-HT2A-Gαq (Homo sapiens, UniProt P28223+P50148); assay: Saturation radioligand binding assay with [3H]LSD
MRGPRX2 = assay: Transcription factor reporter primary screen; type: cell-based; details: MRGPRX2 activated by (+)-morphine, 4 hrs post-ligand addition
5-HT2A-RLuc = assay: BRET association assay, 5-HT2A-RLuc and mVenus-nanobody; type: cell-based; details: 5-HT at 1μM or above
R7 tTA = assay: tTA reporter assay; type: cell-based; details: increasing concentrations of DOX
Procedure, shortened: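 Six hours after transfection, cells were washed and dissociated with versene. They were resuspended in DMEM + 1% dialyzed FBS and plated on poly-L-lysine 384-well plates at 10,000 cells/well. Doxycycline HCl, prepared in plating media at 2x, was added for 20–22 hr overnight. Media was then removed and 1:20-diluted Bright-Glo luciferase reagent was added for luminescence read-out.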

[3H]CN1C[C@H](C(=O)N(CC)CC)C=C2c3cccc4[nH]cc(c34)C[C@H]21 [[^3H]LSD, [N-Methyl-^3H]-Lysergic Acid Diethylamide]
BMax (5-HT2A-Gαq; 5HT2A-Gaq membrane + 5uM VGS-Nb2): 1993 fmol/mg | BMax (5-HT2A-Gαq; 5HT2A-Gaq membrane, vehicle): 1333 fmol/mg

CN1CC[C@@]23c4c5ccc(O)c4O[C@@H]2[C@H](O)C=C[C@@H]3[C@@H]1C5 [(+)-morphine]
SRE minimal promoter luciferase response (MRGPRX2): 5 fold | SRF minimal promoter luciferase response (MRGPRX2): 5 fold

NCCc1c[nH]c2ccc(O)cc12 [5-HT, serotonin]
effect of agonist on VGS-Nb2 association to 5-HT2A (5-HT2A-RLuc): no effect

C[C@H]1c2cccc(O)c2C(=O)C2=C(O)[C@]3(O)C(=O)C(C(N)=O)=C(O)[C@@H](N(C)C)[C@@H]3[C@@H](O)[C@@H]21 [DOX, doxycycline]
sensitivity of R7 consensus tTA to doxycycline in TETO7-Rluc reporter (R7 tTA): completely resistant
